From ChEMBL document CHEMBL3352597, “Heck products of parthenolide and melampomagnolide-B as anticancer modulators that modify cell cycle progression” (Eur J Med Chem, 2014)

What was measured:
Format in all cases: functional
A549 = experiment: Anticancer activity against human A549 cells
Method in brief: (§1)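 NCI 60 human cancer cell line panel, multiple-dose testing at five concentrations (10^-4, 10^-5, 10^-6, 10^-7 and 10^-8 M). Dose-response curves plot cytotoxic effect against log10 of drug concentration for each cell line. GI50 is the molar concentration giving 50% growth inhibition; LC50 is the concentration killing 50% of cells.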

HT-29 = experiment: Anticancer activity against human HT-29 cells; method in brief: as §1
CCRF-CEM = experiment: Anticancer activity against human CCRF-CEM cells; method in brief: as §1
NCI-H460 = experiment: Anticancer activity against human NCI-H460 cells; method in brief: as §1
MDA-MB-435 = experiment: Anticancer activity against human MDA-MB-435 cells; method in brief: as §1
[1] = Anticancer activity against human BT549 cells; method in brief: as §1
[2] = read-out: LC50 (the source's name)

## C/C1=C\CC[C@@]2(C)O[C@@H]2[C@H]2OC(=O)/C(=C/c3ccsc3)[C@@H]2CC1
A549
  GI50: 29.8 µM
A549; [2]
  CC50: > 100 µM
HT-29
  GI50: 27 µM
HT-29; [2]
  CC50: > 100 µM
CCRF-CEM
  GI50: 19.1 µM
CCRF-CEM; [2]
  CC50: > 100 µM
NCI-H460
  GI50: 29.3 µM
NCI-H460; [2]
  CC50: > 100 µM
MDA-MB-435
  GI50: 18.3 µM
MDA-MB-435; [2]
  CC50: > 100 µM
[1]; BT-549
  GI50: 20.1 µM
[1]; BT-549, read-out: LC50 (the source's name)
  CC50: 88.2 µM
